The subject of one data set is HT-29. The experiment in a line: Cytotoxicity against human HT-29 cells assessed as inhibition of cell growth incubated for 72 hrs by MTT assay. Type of data set: functional, cell-based. The settings on record: HT-29, 72 h. An outline of the steps: (§1)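 Cells seeded per well (HT-29 4500, PANC-1 4000, SK-MEL-28 3200, A375 1200, A549 2500, H2170 and BJ 10 000) and left 24 h. They were then exposed to increasing concentrations for 72 h and incubated 1 h with MTT 0.5 mg mL−1. Formazan was dissolved in DMSO and absorbance read at 550 nm. IC50 from three independent experiments. Final DMSO ≤0.5%.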

The nature of data set [1]: Toxicity in Balb/c mouse assessed as transient observation of sole sign at 0.01 to 10 mg/kg, ip measured upto 24 hrs by Irwin test. Type of data set: organism-based. The note with it: in vivo, dose 0.01-10 mg/kg. An outline of the steps:
(§2)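 Irwin primary observation in female Balb/c mice aged 7–8 weeks, 3 per group. Single i.p. doses of 0.01, 0.1, 1, 5, 10, 50 and 100 mg kg−1 in 0.2% HPMC in saline; vehicle controls observed in parallel, non-blind. Standardized grid including rectal temperature and pupil diameter scored at 15, 30, 60, 120 and 180 min and 24 h, with continuous watch over 0–15 min.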

The test system of a further data set is SK-MEL-28. In words: Cytotoxicity against human SK-MEL-28 cells assessed as inhibition of cell growth incubated for 72 hrs by MTT assay. The data set is classed as functional, cell-based. The settings on record: SK-MEL-28, 72 h. The essentials: as §1
Data set [2] has as its system PANC-1. In words: Induction of apoptosis in human PANC-1 cells assessed as viable cells at 0.94 uM incubated for 24 hrs by Annexin V-FITC/PI staining based flow cytometric analysis (reference value: 89.8%). The settings on record: read-out: Activity. Type of data set: functional. The essentials:
(§3)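 PANC-1 seeded at 2 × 10^5 cells/well, grown 24 h, then treated 24 h. PI added just before flow cytometry. Quadrant percentages given as mean ± SD of three experiments. Untreated control.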
On the technique in general: A flow cytometer gives signals particle by particle.

For data set [3], the system named is PANC-1. In words: Induction of apoptosis in human PANC-1 cells assessed as early apoptotic cells at 0.94 uM incubated for 24 hrs by Annexin V-FITC/PI staining based flow cytometric analysis (reference value: 5.2%). The data set is classed as functional. An outline of the steps: as §3
The nature of data set [4]: Cytotoxicity against human BJ cells assessed as inhibition of cell growth incubated for 72 hrs by MTT assay. Type of data set: toxicity, cell-based. An outline of the steps:
as §1
For orientation: Formazan colour is commonly taken as a measure of viable cells.

A short description of data set [5]: Toxicity in Balb/c mouse assessed as decreased reactivity to touch at 50 to 100 mg/kg, ip measured upto 24 hrs by Irwin test. The data set is classed as organism-based. The settings on record: in vivo, dose 50-100 mg/kg. An outline of the steps:
as §2

The test system of data set [6] is PANC-1. The experiment in a line: Induction of apoptosis in human PANC-1 cells assessed as late apoptotic cells at 0.94 uM incubated for 24 hrs by Annexin V-FITC/PI staining based flow cytometric analysis (reference value: 1.1%). Type of data set: functional. An outline of the steps:
as §3

Data set [7] in a line: Toxicity in Balb/c mouse assessed as decrease of abdominal muscle tone at 50 to 100 mg/kg, ip measured upto 24 hrs by Irwin test. The note with it: in vivo, dose 50-100 mg/kg. The data set is classed as organism-based. An outline of the steps:
as §2

The test system of data set [8] is PANC-1. In words: Inhibition of cell migration in human PANC-1 cells incubated upto 72 hrs by scratch wound healing assay. The data set is classed as functional, cell-based. The note with it: dose 0.47-2.82 µM. The essentials: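 Confluent PANC-1 monolayers (4000 cells/well seeded, 24 h) were scratched with a P200 tip and washed with PBS. Medium with compound or 0.5% DMSO control was added. Wound area imaged by high-content microscopy at 0, 24, 48 and 72 h.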

Data set [9] concerns PANC-1. In words: Induction of apoptosis in human PANC-1 cells assessed as early apoptotic cells at 2.82 uM incubated for 24 hrs by Annexin V-FITC/PI staining based flow cytometric analysis (reference value: 5.2%). Type of data set: functional. The essentials: as §3
The subject of data set [10] is PANC-1. The experiment in a line: Induction of apoptosis in human PANC-1 cells assessed as necrotic cells at […] incubated for 24 hrs by Annexin V-FITC/PI staining based flow cytometric analysis (reference value: 3.9%). Type of data set: functional. An outline of the steps:
as §3

The next data set deals with A549. In words: Cytotoxicity against human A549 cells assessed as inhibition of cell growth incubated for 72 hrs by MTT assay. Type of data set: functional, cell-based. The note with it: A549, 72 h. The essentials: as §1
For data set [11], the system named is PANC-1. The experiment in a line: Induction of apoptosis in human PANC-1 cells assessed as necrotic cells at 2.82 uM incubated for 24 hrs by Annexin V-FITC/PI staining based flow cytometric analysis (reference value: 3.9%). Type of data set: functional. An outline of the steps:
as §3

The test system of data set [12] is PANC-1. In words: Synergistic cytotoxicity against human PANC-1 cells assessed as combination index at 0.94 uM incubated for 72 hrs in the presence of 47 uM gemcitabine by MTT assay. The data set is classed as functional.
For a further data set, the system named is A-375. In words: Cytotoxicity against human A-375 cells assessed as inhibition of cell growth incubated for 72 hrs by MTT assay. Type of data set: functional, cell-based. The settings on record: A-375, 72 h. The essentials: as §1
A short description of data set [13]: Toxicity in Balb/c mouse assessed as loss of traction indication of muscle weakness at 50 to 100 mg/kg, ip measured upto 24 hrs by Irwin test. The data set is classed as organism-based. The note with it: in vivo, dose 50-100 mg/kg. The essentials:
as §2

The test system of data set [14] is PANC-1. The experiment in a line: Induction of apoptosis in human PANC-1 cells assessed as early apoptotic cells at […] incubated for 24 hrs by Annexin V-FITC/PI staining based flow cytometric analysis (reference value: 5.2%). Type of data set: functional. An outline of the steps:
as §3

Another data set relates to NCI-H2170. In words: Cytotoxicity against human NCI-H2170 cells assessed as inhibition of cell growth incubated for 72 hrs by MTT assay. Type of data set: functional, cell-based. The settings on record: NCI-H2170, 72 h. An outline of the steps: as §1
Data set [15] in a line: Toxicity in Balb/c mouse assessed as piloerection at 50 to 100 mg/kg, ip measured upto 24 hrs by Irwin test. The data set is classed as organism-based. The settings on record: in vivo, dose 50-100 mg/kg. An outline of the steps:
as §2

Data set [16] relates to PANC-1. In words: Synergistic cytotoxicity against human PANC-1 cells assessed as combination index at 0.47 uM incubated for 72 hrs in the presence of 23.5 uM gemcitabine by MTT assay. Type of data set: functional.

Molecules are shown by their SMILES.

This note sets out measurements from ChEMBL document CHEMBL5230168, “Design, synthesis, and biological evaluation of new arjunolic acid derivatives as anticancer agents” (RSC Med Chem, 2023).

For orientation: IC50 means the concentration that gives 50% inhibition.

Regarding `CCOC(=O)[C@]12CCC(C)(C)C[C@H]1C1=CC[C@@H]3[C@@]4(C)C(C=O)=C[C@@](C)(CO)[C@@H]4CC[C@@]3(C)[C@]1(C)CC2`, the IC50 is 0.51 µM in the data set with HT-29; 0.58 µM in the data set with SK-MEL-28; 0.83 µM with A549; 0.58 µM in the data set with A-375; 1.33 µM with NCI-H2170. The Activity entry is “Non-Toxic” in data set [1]; 5.7% with PANC-1 [3]; “Toxic” in data set [5]; 1.2% with PANC-1 [6]; “Toxic” in data set [7]; 9.9% in the data set on PANC-1 [9]. For the same compound, the Activity in the data set on PANC-1 [10] was 2.3%; with PANC-1 [11], 2%; in data set [13] it was “Toxic”; in the data set on PANC-1 [14], 4.9%; in data set [15] it was “Toxic”. Moreover, in the data set with PANC-1 [2], the viability at 0.94 µM is 90.4%. Also, the IC50 at 72 h in data set [4] stood at 3.06 µM. For the same compound, the inhibition result in the data set on PANC-1 [8] was “Dose-Dependent Effect”. Besides, the CI in the data set on PANC-1 [12] was 0.86; in the data set on PANC-1 [16], 0.98.
